Measurements taken from ChEMBL document CHEMBL1156565, “Discovery of (R)-4-(8-fluoro-2-oxo-1,2-dihydroquinazolin-3(4H)-yl)-N-(3-(7-methyl-1H-indazol-5-yl)-1-oxo-1-(4-(piperidin-1-yl)piperidin-1-yl)propan-2-yl)piperidine-1-carboxamide (BMS-694153): a potent antagonist of the human calcitonin gene-related peptide receptor for migraine with rapid and …” (J Med Chem, 2008).
In brackets after ≈: the same amount, converted by molar mass.

Columns and labels:
[1] = Aqueous solubility of compound; type: physicochemical; details: buffer
In short: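 Aqueous solubility measured over pH 1.0-6.8.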

Cytochrome P450 3A4 [2] = target: T1, Cytochrome P450 3A4 (Homo sapiens, UniProt P08684); experiment: Inhibition of recombinant CYP3A4 expressed in insect microsomes after 45 mins in presence of BZR substrate; type: ADME, Microsome
Cytochrome P450 3A4 [3] = target: T1, Cytochrome P450 3A4; experiment: Inhibition of recombinant CYP3A4 expressed in insect microsomes after 20 mins in presence of BFC substrate; type: ADME, Microsome
[4] = target: Calcitonin gene-related peptide type 1 receptor (Homo sapiens, UniProt O60894+Q16602); experiment: Displacement of [I125]CGRP from human CGRP receptor in SK-N-MC cells; type: cell-based
[5] = Aqueous solubility of compound at pH 5; type: physicochemical

T1 sequence (P08684 whole entry): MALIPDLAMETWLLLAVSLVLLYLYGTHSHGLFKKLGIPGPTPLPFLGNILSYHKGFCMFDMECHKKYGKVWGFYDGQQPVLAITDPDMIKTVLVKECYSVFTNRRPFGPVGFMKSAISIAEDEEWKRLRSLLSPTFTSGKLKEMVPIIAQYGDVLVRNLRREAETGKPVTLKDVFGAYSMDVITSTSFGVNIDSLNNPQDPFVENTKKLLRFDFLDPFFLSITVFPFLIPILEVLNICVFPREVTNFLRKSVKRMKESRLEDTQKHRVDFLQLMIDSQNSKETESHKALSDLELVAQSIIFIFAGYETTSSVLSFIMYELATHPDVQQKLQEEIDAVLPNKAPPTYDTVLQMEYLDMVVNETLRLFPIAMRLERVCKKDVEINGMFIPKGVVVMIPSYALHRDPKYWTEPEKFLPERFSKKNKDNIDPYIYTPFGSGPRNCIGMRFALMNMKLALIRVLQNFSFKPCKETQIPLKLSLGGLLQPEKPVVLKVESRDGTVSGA
Chain of Calcitonin gene-related peptide type 1 receptor (Q16602 whole entry, one chain of several): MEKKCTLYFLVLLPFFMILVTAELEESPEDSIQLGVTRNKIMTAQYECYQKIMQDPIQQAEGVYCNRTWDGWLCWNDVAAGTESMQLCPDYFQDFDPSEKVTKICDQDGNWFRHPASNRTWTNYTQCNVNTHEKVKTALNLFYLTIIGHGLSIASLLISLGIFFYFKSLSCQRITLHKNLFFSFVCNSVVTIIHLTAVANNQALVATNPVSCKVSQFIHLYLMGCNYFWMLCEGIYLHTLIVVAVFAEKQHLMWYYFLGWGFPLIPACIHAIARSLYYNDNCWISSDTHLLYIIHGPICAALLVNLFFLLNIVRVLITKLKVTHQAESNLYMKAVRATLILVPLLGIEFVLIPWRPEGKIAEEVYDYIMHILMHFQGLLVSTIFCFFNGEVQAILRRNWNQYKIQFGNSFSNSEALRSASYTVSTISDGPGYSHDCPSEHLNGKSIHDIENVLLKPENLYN

SMILES	Activity [1]	IC50 (Cytochrome P450 3A4 [2]) [µM]	IC50 (Cytochrome P450 3A4 [3]) [µM]	Ki [4] [nM]	solubility [5] [mg/mL]
O=C(N[C@H](Cc1ccc2[nH]ncc2c1)C(=O)N1CCC(N2CCCCC2)CC1)N1CCC(N2Cc3ccccc3NC2=O)CC1	Not Active	4	> 40	–	–
Cc1cc(C[C@@H](NC(=O)N2CCC(N3Cc4ccccc4NC3=O)CC2)C(=O)N2CCC(N3CCCCC3)CC2)cc2cn[nH]c12	–	–	–	0.01	15 (≈ 23.9 mM)
